Laboratory results reported in ChEMBL document CHEMBL1124192, “Cyclopentenylcytosine. A carbocyclic nucleoside with antitumor and antiviral properties” (J Med Chem, 1988).
In brackets after ≈: the same amount, converted by molar mass. Several values for one entry are separate records, joined by “and”; a condition that tells them apart may be missing. Identical values can stand only once.

Assays:
[1] = test system: Cytomegalovirus; test: Log value for antiviral activity against Cytomegalovirus (AD169) from MRC5 diploid human embryonic lung cells at 0.32 ug/mL; type: functional
Outline: (§1)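 CMV AD169 yield reduction in MRC5 cells. Subconfluent monolayers infected at MOI 0.2 PFU/cell for 1.5 h at 37 °C, rinsed, then fed drug in MEM + 2% FBS, in duplicate. Drug refed on day 3, cultures harvested on day 6 by freeze-thaw and pooled. Yield titrated by plaque assay under 0.25% agarose overlay for 5–6 days, then formalin-fixed and methylene blue-stained for plaque counts.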

[2] = test system: Cytomegalovirus; test: Log value for antiviral activity against Cytomegalovirus (AD169) from MRC5 diploid human embryonic lung cells at 100 ug/mL; type: functional; outline: as §1
[3] = test system: L1210; test: Compound was tested for antitumor activity against L1210 leukemia in mouse at dose 2.25 mg/kg administered intraperitoneally in experiment 1; type: functional; conditions: L1210, ip, route intraperitoneal
Outline: (§2)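 Mice bearing L1210, L1210/ara-C, P388 or P388/ara-C leukaemia. Tumour implanted at the site each line names: ip, sc or ic. Drug given ip in physiologic saline on a QD1-9 schedule, at several dose levels per experiment. Life-span runs ended on day 30. Read-out is median % increase in life span versus tumoured untreated controls, with long-term survivors included.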

[4] = test system: L1210; test: Compound was tested for antitumor activity against L1210 leukemia in mouse at dose 2.25 mg/kg administered intraperitoneally in experiment 2; type: functional; conditions: L1210, ip, route intraperitoneal; outline: as §2
[5] = test system: L1210; test: Compound was tested for antitumor activity against L1210/ara-C leukemia in mouse at dose 2.25 mg/kg administered intraperitoneally; type: functional; conditions: L1210, ip, route intraperitoneal; outline: as §2
[6] = test system: L1210; test: Median percent increase in life span of tumored, treated mice relative to tumored, untreated controls after intraperitoneal dose 0.5 mg/kg daily(for every 3 hr); type: functional; conditions: Mus musculus, L1210, ip
[7] = test system: L1210; test: Median percent increase in life span of tumored, treated mice relative to tumored, untreated controls after intraperitoneal dose 1 mg/kg daily (1-9 days); type: functional; conditions: Mus musculus, L1210, ip
[8] = test system: L1210; test: Number of 60-day survivors out of 10 tested at dose 1 mg/kg administered intraperitoneally; type: functional, Mus musculus; conditions: route intraperitoneal
[9] = test system: L1210; test: Number of 60-day survivors out of 10 tested at dose 2.25 mg/kg administered intraperitoneally; type: functional, Mus musculus; conditions: route intraperitoneal
[10] = test system: L1210; test: Number of 60-day survivors out of 9 tested at dose 1.5 mg/kg administered intraperitoneally; type: functional, Mus musculus; conditions: route intraperitoneal
[11] = test system: M5076; test: Compound was tested for antitumor activity against M5076 leukemia in mouse at dose 0.5 mg/kg administered intraperitoneally in experiment 1; type: functional; conditions: M5076, ip, route intraperitoneal
Outline: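 Mice bearing M5076 tumour. Drug given ip in physiologic saline, daily on days 1-13, at several dose levels. Experiment ended on day 30. Read-out is median % increase in life span versus untreated tumoured controls, with long-term survivors included.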

[12] = test system: L1210; test: Compound was tested for antitumor activity against L1210 leukemia in mouse at dose 1.5 mg/kg administered subcutaneously in experiment 1; type: functional; conditions: L1210, sc, route subcutaneous; outline: as §2
[13] = test system: Mus musculus; test: Compound was tested for antitumor activity against human MX-1 mammary tumor xenografts in athymic mice at dose 1.5 mg/kg administered subrenal capsule in experiment 1; type: functional
[14] = test system: Mus musculus; test: Compound was tested for antitumor activity against human A549 lung tumor xenografts in athymic mice at dose 1.5 mg/kg administered subrenal capsule in experiment 1; type: functional
[15] = test system: Mus musculus; test: Compound was tested for antitumor activity against human LOX melanoma tumor xenografts in athymic mice at dose 2.25 mg/kg administered intraperitoneally; type: functional; conditions: ip, route intraperitoneal
Outline: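 Athymic mice carrying human LOX melanoma. Drug given ip in saline on a QD1-9 schedule, at several dose levels. Life-span experiment ended on day 30. Read-out is % increase in life span versus untreated tumoured controls, with long-term survivors included.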

[16] = test system: P388; test: Compound was tested for antitumor activity against P388/ara-C leukemia in mouse at dose 1.5 mg/kg administered intraperitoneally in experiment 2; type: functional; conditions: P388, ip, route intraperitoneal; outline: as §2
[17] = test system: P388; test: Compound was tested for antitumor activity against P388/ara-C leukemia in mouse at dose 1.5 mg/kg administered intraperitoneally in experiment 1; type: functional; conditions: P388, ip, route intraperitoneal; outline: as §2
[18] = test system: Punta Toro virus; test: Tested for inhibition of virus-induced cytopathogenic effect and cytotoxicity of compound against Punta toro virus with adames strain in vero cell; type: functional
[19] = test system: Vesicular stomatitis virus; test: Tested for inhibition of virus-induced cytopathogenic effect and cytotoxicity of compound against vesicular stomatitis RNA virus with indiana strain in L929 cell; type: functional
[20] = test system: Human alphaherpesvirus 3; test: Compound was tested for antiviral activity against Varicella-Zoster from human diploid foreskin cells in mono layer culture at 3.2 ug/ml; type: functional
Outline: (§3)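 VZV isolate DM625 on Huf cells (human diploid foreskin monolayers). Inoculum was left on after 1 h adsorption at 37 °C. Drug overlay in MEM + 2% FBS without agarose, refed with fresh drug at 72 h, in 2% CO2. Cells fixed in 10% formalin and stained with methylene blue; plaques counted day 6. % plaque reduction versus untreated virus controls, triplicates.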

[21] = test system: Human alphaherpesvirus 3; test: Compound was tested for antiviral activity against Varicella-Zoster from human diploid foreskin cells in mono layer culture at 32 ug/ml; type: functional; outline: as §3
[22] = test system: Human alphaherpesvirus 3; test: Compound was tested for antiviral activity against Varicella-Zoster from human diploid foreskin cells in mono layer culture at 320 ug/ml; type: functional; outline: as §3
[23] = test system: Yellow fever virus; test: Inhibitory dose of compound required to inhibit cytopathogenic effects of yellow fever virus with asibi strain in vero cells; type: functional; conditions: read-out: ID50 (the source's name)
[24] = test system: Vero; test: Cytotoxicity of compound was determined by reduction in number of viable vero monolayer cells after treatment with 0.1 ug/mL for 4 days; type: functional, Chlorocebus sabaeus
Outline: (§4)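 Vero monolayers in duplicate cultures, exposed to each drug concentration in medium at 37 °C in a CO2 incubator for 4 days. Viable cells counted by trypan blue exclusion, and % reduction calculated against untreated control cultures.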

[25] = test system: Vero; test: Cytotoxicity of compound was determined by reduction in number of viable vero monolayer cells after treatment with 1 ug/mL for 4 days; type: functional, Chlorocebus sabaeus; outline: as §4
[26] = test system: Vero; test: Cytotoxicity of compound was determined by reduction in number of viable vero monolayer cells after treatment with 100 ug/mL for 4 days; type: functional, Chlorocebus sabaeus; outline: as §4
[27] = test system: Human alphaherpesvirus 3; test: Compound was tested for antiviral activity against Varicella-Zoster from human diploid foreskin cells in mono layer culture at 0.032 ug/ml; type: functional; outline: as §3
[28] = test system: Human alphaherpesvirus 3; test: Compound was tested for antiviral activity against Varicella-Zoster from human diploid foreskin cells in mono layer culture at 0.1 ug/ml; type: functional; outline: as §3
[29] = test system: Human alphaherpesvirus 3; test: Compound was tested for antiviral activity against Varicella-Zoster from human diploid foreskin cells in mono layer culture at 1 ug/ml; type: functional; outline: as §3
[30] = test system: Human alphaherpesvirus 3; test: Compound was tested for antiviral activity against Varicella-Zoster from human diploid foreskin cells in mono layer culture at 10 ug/ml; type: functional; outline: as §3
[31] = Ratio of minimum drug concentration to ID50 of the compound (Adames strain); type: ADME; conditions: read-out: Therapeutic index
[32] = Ratio of minimum drug concentration to ID50 of the compound(Asibi strain); type: ADME; conditions: read-out: Therapeutic index
[33] = Ratio of minimum drug concentration to ID50 of the compound ([…] strain); type: ADME; conditions: read-out: Therapeutic index

SMILES: Nc1ccn([C@@H]2C=C(CO)[C@@H](O)[C@H]2O)c(=O)n1
- Reduction in virus yield [1]: 1.3 pfu/ml
- Reduction in virus yield [2]: 2 pfu/ml
- ILS at 2.25 mg/kg [3]: 125%
- ILS at 2.25 mg/kg [4]: 57%
- ILS at 2.25 mg/kg [5]: > 650%
- ILS at 0.5 mg/kg [6]: 116%
- ILS at 1 mg/kg [7]: 124%
- No. of survivors [8]: 6
- No. of survivors [9]: 6
- No. of survivors [10]: 5 count
- ILS at 0.5 mg/kg [11]: 5%
- ILS at 1.5 mg/kg [12]: 109%
- ILS at 1.5 mg/kg [13]: 100%
- ILS at 1.5 mg/kg [14]: -59%
- ILS at 2.25 mg/kg [15]: 58%
- ILS at 1.5 mg/kg [16]: 133%
- ILS at 1.5 mg/kg [17]: 165%
- Virus rating [18]: 1.5
- Virus rating [19]: 2.4 and 3
- Plaque reduction [20]: 33%
- Plaque reduction [21]: 36%
- Plaque reduction [22]: 36%
- IC50 [23]: 5.05 µg/mL (≈ 21.1 µM)
- Reduction [24]: 50%
- Reduction [25]: 61%
- Reduction [26]: 66%
- Plaque reduction [27]: 3%
- Plaque reduction [28]: 21%
- Plaque reduction [29]: 36%
- Plaque reduction [30]: 33%
- selectivity ratio [31]: 0.3
- selectivity ratio [32]: 0.1
- selectivity ratio [33]: 3.1
